Test results as given in ChEMBL document CHEMBL1148383, “Semisynthetic macrolide antibacterials derived from tylosin. Synthesis and structure-activity relationships of novel desmycosin analogues” (J Med Chem, 2004).
≈ marks a conversion by molar mass, not a printed value.

Assays:
[1] = Tmax in brain of mice at the oral dose of 50 mg/kg; format: ADME, organism-based; parameters: dose 50 mg/kg, route oral; conditions: mouse
[2] = Tmax in kidney of mice at the oral dose of 50 mg/kg; format: ADME, organism-based; parameters: dose 50 mg/kg, route oral; conditions: mouse
[3] = Tmax in liver of mice at the oral dose of 50 mg/kg; format: ADME, organism-based; parameters: dose 50 mg/kg, route oral; conditions: mouse
[4] = Tmax in lungs of mice at the oral dose of 50 mg/kg; format: ADME, organism-based, Lung; parameters: dose 50 mg/kg, route oral; conditions: mouse
[5] = Tmax in spleen of mice at the oral dose of 50 mg/kg; format: ADME, organism-based; parameters: dose 50 mg/kg, route oral; conditions: mouse
Mus musculus [6] = experiment: T2 in kidney of mice at the oral dose of 50 mg/kg; format: ADME, organism-based; parameters: dose 50 mg/kg, route oral; conditions: in vivo
Mus musculus [7] = experiment: T2 in liver of mice at the oral dose of 50 mg/kg; format: ADME, organism-based; parameters: dose 50 mg/kg, route oral; conditions: in vivo
Mus musculus [8] = experiment: T2 in lungs of mice at the oral dose of 50 mg/kg; format: ADME, organism-based, Lung; parameters: dose 50 mg/kg, route oral; conditions: in vivo
[9] = Cmax in spleen of mice at the oral dose of 50 mg/kg; format: ADME, organism-based; parameters: dose 50 mg/kg, route oral; conditions: mouse
Mus musculus [10] = experiment: C2 in kidney of mice at the oral dose of 50 mg/kg; format: ADME, organism-based; parameters: dose 50 mg/kg, route oral; conditions: in vivo
Mus musculus [11] = experiment: C2 in liver of mice at the oral dose of 50 mg/kg; format: ADME, organism-based; parameters: dose 50 mg/kg, route oral; conditions: in vivo
Mus musculus [12] = experiment: C2 in lungs of mice at the oral dose of 50 mg/kg; format: ADME, organism-based, Lung; parameters: dose 50 mg/kg, route oral; conditions: in vivo
Mus musculus [13] = experiment: C2 in spleen of mice at the oral dose of 50 mg/kg; format: ADME, organism-based; parameters: dose 50 mg/kg, route oral; conditions: in vivo
[14] = Cmax in kidney of mice at the oral dose of 50 mg/kg; format: ADME, organism-based; parameters: dose 50 mg/kg, route oral; conditions: mouse
[15] = Cmax in liver of mice at the oral dose of 50 mg/kg; format: ADME, organism-based; parameters: dose 50 mg/kg, route oral; conditions: mouse
[16] = Cmax in lungs of mice at the oral dose of 50 mg/kg; format: ADME, organism-based, Lung; parameters: dose 50 mg/kg, route oral; conditions: mouse
Escherichia coli = experiment: Antibacterial activity against Escherichia coli ATCC […]; format: functional
Outline: (§1)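 MICs were determined by broth microdilution following NCCLS guidelines. The test panel includes erythromycin-susceptible strains and erythromycin-resistant strains with constitutive or inducible MLSB phenotypes or with efflux resistance.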

Enterococcus faecalis = experiment: Antibacterial activity against Enterococcus faecalis ATCC 29212; format: functional; outline: as §1
Haemophilus influenzae = experiment: Antibacterial activity against Haemophilus influenzae ATCC 49247; format: functional; outline: as §1
Streptococcus pneumoniae = experiment: Antibacterial activity against Streptococcus pneumoniae PSCB-0541; format: functional; outline: as §1
Staphylococcus aureus [17] = experiment: Antibacterial activity against Staphylococcus aureus ATCC 13709; format: functional; outline: as §1
Staphylococcus aureus [18] = experiment: Antibacterial activity against Staphylococcus aureus PSCB-0330; format: functional; outline: as §1
Streptococcus pyogenes [19] = experiment: Antibacterial activity against Streptococcus pyogenes PSCB-0543; format: functional; outline: as §1
Streptococcus pyogenes [20] = experiment: Antibacterial activity against Streptococcus pyogenes PSCB-0545; format: functional; outline: as §1
Staphylococcus aureus [21] = experiment: Antibacterial activity against Staphylococcus aureus PSCB-0331; format: functional; outline: as §1
Staphylococcus aureus [22] = experiment: Antibacterial activity against Staphylococcus aureus PSCB-0538; format: functional; outline: as §1
Mus musculus [23] = experiment: T2 in spleen of mice at the oral dose of 50 mg/kg; format: ADME, organism-based; parameters: dose 50 mg/kg, route oral; conditions: in vivo

A Tmax [1] of 0 h, a Tmax [2] of 2 h and a Tmax [3] of 2 h were found for `CC[C@H]1OC(=O)C[C@@H](O)[C@H](C)[C@@H](OC2OC(C)C(O)C(N(C)C)C2O)[C@@H](C/C=C/C(C)=O)C[C@@H](C)C(=O)/C=C/C(C)=C/[C@@H]1COC1OC(C)C(O)C(OC)C1OC` (some centres not stated) in this work. It also gave a Tmax [4] of 2 h, a Tmax [5] of 30 min and a T2 (Mus musculus [6]) of 4 h. The T2 (Mus musculus [7]) was 4 h, the T2 (Mus musculus [8]) was 0.5 h and the Cmax [9] was 7970 ng/g. It also gave a C2 (Mus musculus [10]) of 4.58 µg/g, a C2 (Mus musculus [11]) of 24.43 µg/g and a C2 (Mus musculus [12]) of 10.24 µg/g. It also gave a C2 (Mus musculus [13]) of 7 µg/g, a Cmax [14] of 14300 ng/g and a Cmax [15] of 33300 ng/g. The Cmax [16] was 10400 ng/g, the MIC (Escherichia coli) was 128 µg/mL (≈ 158 µM) and the MIC (Enterococcus faecalis) was 1 µg/mL (≈ 1.23 µM). It also gave an MIC (Haemophilus influenzae) of 4 µg/mL (≈ 4.93 µM), an MIC (Streptococcus pneumoniae) of 2 µg/mL (≈ 2.46 µM) and an MIC (Staphylococcus aureus [17]) of 0.25 µg/mL (≈ 0.308 µM). It also gave an MIC (Staphylococcus aureus [18]) of 128 µg/mL (≈ 158 µM), an MIC (Streptococcus pyogenes [19]) of 0.5 µg/mL (≈ 0.616 µM) and an MIC (Streptococcus pyogenes [20]) of 0.5 µg/mL (≈ 0.616 µM). The MIC (Staphylococcus aureus [21]) was 0.5 µg/mL (≈ 0.616 µM), the MIC (Staphylococcus aureus [22]) was 0.25 µg/mL (≈ 0.308 µM) and the T2 (Mus musculus [23]) was 2 h.
